Tn6 DDE FP: disrupts Tn6 cyclic peptide binding to fibrin D-Dimer-E complex; Fibrin DD(E) TRITC-Tn6 fluorescence polarization displacement; 0.21% of 370,000 active; inhibition, % at 8.3 µM; P02675;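 active = inhibition above a per-campaign cutoff: mean of compounds within control limits plus 3 SD, cut at about 15% in these data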;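 also: 0% = median of all compound wells on the plate and 100% = blocking peptide control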
DDE Tn7 FP inh: DD(E)-Tn7 binding inhibition, primary FP screen; 0.13% of 370,000 active; inhibition, % at 8.3 µM; P02675; FP displacement of FITC-Tn7 peptide from fibrin DD(E); 0% = median of compound wells per plate;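 active = inhibition above the mean of compounds falling within the control limits plus 3 SD of them, cut at about 14% in these data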;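 also: 0% = plate median of compound wells and 100% = 10 µM Aha-Tn7 peptide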
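System: human fibrin DD(E); quantity: Fibrin-DD(E) at 2 µM final; also added: fluorescent Tn7 probe at 0.1 µM; compound dosing: single nominal test concentration of 8.3 µM per compound; schedule: 10 min preincubation, 3 h with tracer, room temperature; detection: fluorescence polarization of the labelled Tn7 tracer; repeats: one replicate per compound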
TCR CD3 inh: human TCR-CD3 binding inhibition; TAMRA-labeled TCR probe fluorescence, biochemical; inhibition, % at 9.4 µM; 0.37% of 360,000 active; in the data active = inhibition above about 19%;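 also: recombinant mutant TCR 2C K166C tagged with TAMRA read by polarization; 0% = receptor in buffer alone and 100% = receptor with positive control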
mABHD4 FP: inhibits mouse alpha/beta hydrolase domain 4 | 0.54% of 370,000 active | purified mABHD4, FP-Rh probe fluorescence polarization | inhibition, % at 8.92 µM | AID 720543 | Q8VD66;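 active = inhibition exceeding the mean over every tested compound plus 3 SD, cut at about 30% in these data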;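 also: 0% = plate median of compound wells and 100% = S159A mutant with DMSO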
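Test system: mABHD4 protein; Read-out basis: % inhibition; Incubation: 45 min + 60 min at 25 °C; Repeats: single replicate; Technique: fluorescence polarization with parallel and perpendicular emission, 525/598 nm; Compound: 8.92 µM, single dose; Benchmarks: full inhibition S159A mutant plus DMSO, zero as sample-well median.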
SIAE inh: inhibitors of human sialic acid acetylesterase SIAE; Q9HAT2; SIAE FP-Rh probe binding, fluorescence polarization; inhibition, % at 9.66 µM; 0.69% of 370,000 active;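 active = inhibition above a cutoff: mean of compounds within the control limits plus 3 SD of those, cut at about 17% in these data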;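 also: 0% = plate median of compound wells and 100% = probe without SIAE protein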
Target sequence (Q9HAT2 whole entry, looked up): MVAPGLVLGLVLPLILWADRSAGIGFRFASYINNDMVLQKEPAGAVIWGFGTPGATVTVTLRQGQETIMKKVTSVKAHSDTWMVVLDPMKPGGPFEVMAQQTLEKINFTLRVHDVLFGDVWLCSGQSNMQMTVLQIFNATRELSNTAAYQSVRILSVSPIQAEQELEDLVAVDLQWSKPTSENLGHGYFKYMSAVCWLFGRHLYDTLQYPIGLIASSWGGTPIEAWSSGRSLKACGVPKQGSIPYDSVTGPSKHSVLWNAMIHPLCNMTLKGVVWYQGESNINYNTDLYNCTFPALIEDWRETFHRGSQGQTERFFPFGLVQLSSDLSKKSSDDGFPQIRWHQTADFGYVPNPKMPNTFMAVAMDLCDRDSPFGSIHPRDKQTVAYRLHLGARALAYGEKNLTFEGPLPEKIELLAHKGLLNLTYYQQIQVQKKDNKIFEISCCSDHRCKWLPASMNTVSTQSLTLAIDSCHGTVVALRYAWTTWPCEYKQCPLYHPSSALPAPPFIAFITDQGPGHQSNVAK
HTRA1 inhibitor: blocks human HTRA1 serine peptidase | inhibition, % at 5.96 µM | recombinant HTRA1, FP-rhodamine activity-based probe, fluorescence polarization | AID 504803 | 0.5% of 340,000 active | Q92743; in the data active = inhibition above about 36%;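 also: 0% = enzyme with DMSO and 100% = wells lacking enzyme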
ABHD4 confirm: ABHD4 (mouse) inhibition, FP confirmation | shares compounds with mABHD4 FP | purified mABHD4, FP-Rh probe fluorescence polarization | inhibition, % at 8.92 µM | 55% of 1,800 active | AID 720658;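 active = mean inhibition across replicates above the hit cutoff set in the primary screen, cut at about 30% in these data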;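 also: 0% = wild-type ABHD4 with DMSO and 100% = catalytically dead S159A mutant with DMSO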
An asterisk follows results filed as active; nt = not tested or not shown; + = active, no number. Sampled rows, rich in hits. Any-hit rate of the full collection: about 1.8%.

SMILES	Tn6 DDE FP	DDE Tn7 FP inh	TCR CD3 inh	mABHD4 FP	SIAE inh	HTRA1 inhibitor	ABHD4 confirm
CCOc1ccc2[nH]c3c(NCCC(C)C)ncnc3c2c1	-1.8	0.8	-5.0	38.9*	10.9	7.3	39.0*
O=C(NNc1nc2ccccc2s1)Nc1ccc(F)cc1	1.1	3.6	-0.4	38.0*	12.5	7.0	0.8
CC(/C=N/Nc1nc2ccccc2[nH]1)=C\c1ccccc1	-4.4	-0.3	-3.2	42.4*	11.1	13.2	44.1*
CCOc1ccc(OCC(=O)Nc2cc3c(cc2C(=O)O)OCCCO3)cc1	0.5	5.9	0.6	-3.7	6.9	0.9	nt
Cc1ccccc1Cn1cc(COC(=O)N(C)Cc2ccccc2)nn1	5.1	5.8	nt	-4.6	0.6	nt	nt
COc1ccc(/C=N\NC(=O)Cc2cccs2)c(OC)c1OC	-6.3	-5.6	nt	1.9	3.3	nt	nt
COC(=O)[C@]12C[C@H](CC(=O)NCCc3ccccc3OC)C(=O)N(CCC3=CCCCC3)C1=C[C@H](C(C)C)O[C@@H]2C1CC1	0.4	-3.0	nt	-5.2	-0.2	nt	nt
C/C(=N\Nc1nc2ccccc2[nH]1)c1ccccn1	4.7	-0.2	-1.1	36.0*	3.6	27.1	21.3
CC(=O)Nc1ccc(NC(=O)c2cc(S(=O)(=O)N3CCCCC3)ccc2N2CCOCC2)cc1	5.5	-4.2	3.5	-3.0	-7.4	2.4	nt
COC(=O)c1cn(-c2ccc(-c3noc4c3C(=O)N(CC(=O)N3CCOCC3)CC4)cc2)nn1	0.6	-0.7	nt	-5.2	-3.9	nt	nt
COC(=O)[C@H](CC(C)C)N(CCc1cn(Cc2ccccc2)nn1)S(=O)(=O)c1ccccc1Br	-10.4	-0.4	nt	2.7	-1.6	nt	nt
O=C(N[C@H](Cc1ccccc1)C(=O)N1CCN(c2ncccn2)CC1)[C@H]1O[C@@H](n2ccc(=O)[nH]c2=O)[C@H](O)[C@@H]1O	5.1	-6.7	-0.7	-1.6	3.0	nt	nt
CCC[C@@H](/C=C/C(=O)OC(C)(C)C)Sc1ccc(N)cc1	4.0	1.6	nt	-1.5	15.8	nt	nt
CCN(CC)CCN1C(=O)C(=O)/C(=C(/O)c2c(C)[nH]c(C(=O)OC)c2C)C1c1cccs1 (stereo not drawn)	-0.9	-8.7	9.4	34.5*	7.6	1.7	-17.1
Cc1ccc(NCc2cccc(B(O)O)c2)cc1	2.5	-5.4	-1.8	59.0*	9.4	4.0	61.3*
Oc1ccc(CN2CCCCC2)c2cccnc12	-1.2	-0.1	-2.1	12.4	-2.8	20.0	nt
CC1CC1C(=O)OCC(=O)NCc1ccc(Cl)cc1 (stereo not drawn)	1.3	-0.2	-4.2	-2.7	1.4	5.9	nt
CC1OC2CC(=O)OC2C2=C1C(=O)c1c(O)cccc1C2=O (stereo not drawn)	-4.8	7.3	8.2	38.0*	12.7	nt	34.8*
O=C(Cc1c[nH]c2ccccc12)Nc1ccc(Nc2cccnc2)c(-c2ccc(OC(F)(F)F)cc2)c1	-2.1	-0.5	-4.9	20.3	7.5	nt	nt
COc1ccccc1NC(=O)CN1C(=O)C(C)Oc2ccccc21 (stereo not drawn)	2.3	1.2	-0.3	-2.3	-2.1	1.1	nt
Cc1cc(-c2ccc3c(c2)COc2c4ccccc4nn2-3)on1	-3.4	-0.6	5.5	30.8*	-2.5	-1.1	-2.3
O=C(O)CN1C(=O)/C(=C2\SC(=S)N(C(Cc3ccccc3)C(=O)O)C2=O)c2ccccc21 (stereo not drawn)	2.0	-2.9	-16.7	55.6*	2.4	-3.0	45.1*
O=C(CSc1nc2ccccc2[nH]1)NN=Cc1ccccc1C(=O)O	2.3	8.8	nt	-2.3	2.4	nt	nt
CC(C)(C)c1ccc(-c2nnc(SCC(=O)Nc3ccc(S(=O)(=O)Nc4nccs4)cc3)n2-c2ccc(Cl)cc2)cc1	1.6	-6.6	nt	-77.6	-43.5	nt	nt
COC(=O)[C@]12C[C@H](CC(=O)NCC3CCCCC3)C(=O)N(Cc3cccc4ccccc34)C1=C[C@H](C1CCCC1)O[C@@H]2C	0.8	-2.2	nt	-18.6	-1.8	nt	nt
SMILES	Tn6 DDE FP	DDE Tn7 FP inh	TCR CD3 inh	mABHD4 FP	SIAE inh	HTRA1 inhibitor	ABHD4 confirm
CC(COc1ccccc1)CN1CCC(C(O)(c2ccccc2)c2ccccc2)CC1 (stereo not drawn)	5.4	3.6	nt	2.7	-1.1	nt	nt
Nc1ccc(C(=O)Nc2ccc3c(O)cc(S(=O)(=O)O)cc3c2)cc1	-6.8	3.2	6.6	35.8*	-15.8	6.5	24.5
COC(=O)[C@@H](NCc1ccc(B(O)O)cc1)C(C)C	2.4	-1.1	3.7	48.2*	-5.5	-3.1	35.9*
Cc1cccc(CSc2nnc(-c3ccccn3)n2N)c1	0.6	1.1	4.0	35.8*	-6.6	0.1	10.8
COc1cc(NC(=O)c2ccccc2)c(C)cc1NC(=O)CSc1nnc(-c2ccccc2F)n1-c1ccc(C)cc1	2.9	-9.0	nt	-9.0	-0.7	nt	nt
CC1CCCN(CCCNC(=O)c2ccc3c(c2)N(Cc2ccc(F)cc2)C(=O)c2ccccc2S3=O)C1 (stereo not drawn)	2.2	-1.3	3.5	3.2	-3.4	-4.5	nt
COc1ccc(NC(=O)CCCNS(=O)(=O)c2ccc3[nH]c(=O)oc3c2)cc1OC	4.0	3.4	nt	3.7	4.7	nt	nt
CCC(=O)NC1=C(Cl)C(=O)C(NC(=O)CC)=C(Cl)C1=O	-6.0	-5.1	-3.1	34.5*	6.9	6.7	39.9*
Cc1ccc(C2c3c(n[nH]c3C)C(=O)N2Cc2ccccc2)cc1 (stereo not drawn)	-2.9	1.5	-4.6	-10.0	4.7	nt	nt
CCC[C@H]1[C@@H](NCc2cccs2)CC[C@@]23CCCN2C(=O)CCC[C@@H]13	-2.4	0.2	nt	-0.2	4.7	nt	nt
Cc1cc(Cl)c(S(=O)(=O)Nc2ccc3c(c2)OCO3)cc1OCC(=O)NC1CCCCC1	-7.9	-1.0	0.2	29.6*	-1.9	-14.2	2.6
Oc1ccc(N2CCN(Cc3cc4c(cc3Br)OCCO4)CC2)cc1	7.2	-0.1	5.7	33.8*	10.1	17.8	14.3
CCOc1ccc(C=Nn2c(-c3cccc(OC(C)C)c3)n[nH]c2=S)cc1	-1.5	3.6	nt	-6.4	0.8	nt	nt
O=C1NCN(c2ccccc2)C12CCN(CCCC(c1ccc(F)cc1)c1ccc(F)cc1)CC2	-8.7	-2.6	-8.7	31.9*	3.4	-9.6	37.0*
Oc1ccc(C=Nc2cccc3ccccc23)c(O)c1	2.9	-5.9	2.5	30.3*	3.3	19.0	10.4
C[C@@H]1[C@@H](O)C[C@@]2(CC(=O)c3ccccc3O2)O[C@H]1c1ccccc1	-2.8	0.3	nt	0.8	-2.7	nt	nt
O=C(/C=C/c1ccc(-c2ccccc2)cc1)NC1=NCCS1	1.0	8.4	nt	3.9	3.4	nt	nt
O=C(/C=C/c1ccco1)c1cccnc1	-1.3	2.7	17.9	36.1*	15.1	3.2	-2.6
O=C(NCCCO)c1ccc2nc(-c3ccco3)c(-c3ccco3)nc2c1	-3.7	2.8	9.2	37.1*	9.0	9.2	3.6
Cc1ccc(C)c(OCC(O)CNC2CCCC2)c1 (stereo not drawn)	5.5	6.2	0.3	38.5*	-11.8	3.8	-3.7
